# CHOP inhibitor: CHOP inhibition in unfolded protein response | CHO-K1 CHOP-promoter luciferase, tunicamycin-induced, 15-18 h | inhibition, % at 10 µM | 3.8% of 220,000 active | AID 2732;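 active = compounds that reduced the stress-induced luciferase reporter signal by more than about 70% of percent inhibition, limit read from the data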;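 also: 0% = tunicamycin plus vehicle and 100% = wells without tunicamycin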
# MT stabilize HCS: microtubule stabilization, imaging screen. HeLa tubulin immunostaining HCS, 24 h; share of cells brighter than vehicle mean+2SD. 0.83% of 200,000 active. % tubulin-high responders, % at 10 µM. AID 2205;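 active = plate Z-score above 3 for both tubulin-high and condensed-nucleus cell shares, with cell loss under 80%, at 10 µM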;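 also: anti alpha tubulin signal scored within the nucleus-defined area of each cell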
# bCat nuc transl: alters nuclear translocation of beta-catenin in HeLa cells; immunofluorescence imaging; 0.3% of 190,000 active; nuclear translocation activity, % at 5 µM;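 active = nuclear translocation activity above 50% at 5 µM, with a well cell count of 50 or more; inconclusive = wells under 50 cells across six images, flagged as toxic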;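 also: per-cell ratio of nuclear to cytoplasmic median beta-catenin stain intensity; plate controls were DMSO negative control for no effect and GSK-3 inhibitor IX positive control for full effect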
#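 Test system: human HeLa cells, native beta-catenin. Compound dosing: 5 µM primary single dose, 0.1% DMSO, 0.02–20 µM confirmation series. Incubation: compound exposure 24 h at 37°C. Detection: beta-catenin immunostaining with DAPI counterstain, 20x imaging, 6 fields/well. Read-out basis: Nuclear/cytoplasmic beta-catenin signal ratio, % activation.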
# Dynein transport: blocks dynein driven cargo transport along microtubules. AID 1381. z-score, hits read low. 0.47% of 220,000 active. 3617.4 mouse cells, GR-EGFP nuclear translocation imaging; test concentration mostly 20 µM; stimulated with dexamethasone, 1 µM; hits give low values;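 active = plate z-score of nuclear minus cytoplasmic receptor signal below a set negative limit, without overly bright fluorescence or cell loss, cut at about -3.5 in these data, passing the limit was not always enough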;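 also: z-score of nuclear minus cytoplasmic ring GR-EGFP intensity difference per well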
#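 Schedule: 48 h induction, then 1 h compound, then 30 min agonist, 37 °C. Buffer or medium: tetracycline-free induction medium containing charcoal-stripped FBS. Reagent: 1.0 µM final dexamethasone stimulus. Evaluation: nuclear versus cytoplasmic GR-EGFP signal, averaged per well. Signal: high-content fluorescence imaging after fixation.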
# Autophagy HCS: alters autophagy in cells. MEF GFP-LC3 puncta imaging; test concentration mostly 10 µM. calls only at 10 µM (by protocol). 0.98% of 190,000 active. AID 463193;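 active = percentage of spot-positive cells more than 3 SD above its plate mean, without a fluorescence outlier flag or 80% toxicity; inconclusive = no clear call, values can overlap the other calls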;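 also: spot-positive cell cutoff set from DMSO-treated cells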
# L major viab: reduces viability of Leishmania major promastigotes. resazurin fluorescence viability. inhibition, % at 10 µM. 9% of 200,000 active; in the data active = inhibition above about 50%;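 also: promastigotes grown with compound for 44 hours at 28 °C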
# CHOP inh conf: confirmation of CHOP induction inhibitors | 45% of 2,100 active | CHO-CHOP promoter luciferase reporter, tunicamycin-induced, luminescence | inhibition, % at 10 µM | shares compounds with CHOP inhibitor | AID 504437;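 active = mean of three repeat readings of reporter signal inhibition above a set limit, cut at about 70% in these data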;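 also: 0% = tunicamycin plus vehicle and 100% = wells lacking tunicamycin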
# Numbers without * were called inactive; i = inactive; ? = inconclusive; . = no result given. Compounds with a hit are over-represented: about 12% of the library has one in this group of screens.
SMILES,CHOP inhibitor,MT stabilize HCS,bCat nuc transl,Dynein transport,Autophagy HCS,L major viab,CHOP inh conf
COc1cccc(N2CCN(Cc3ccc(Cl)cc3)CC2)c1,32,5,-1,0.65,i,38,.
CCCCCCCSc1cc(OC)c(CCNC)cc1OC,100*,46,1,0.65,i,100*,3
CCCCn1c(=O)c(C(=O)Nc2cnccn2)c(O)c2ccccc21,99*,7,1,2.5,i,52*,93*
OC(c1ccccc1)(c1ccccc1)C1CCNCC1,108*,3,1,1.7,i,1,18
COc1ccc(-c2nn(CCC#N)cc2C(=O)Nc2ccccc2Br)cc1[N+](=O)[O-],2,.,1,0.14,.,.,.
O=c1[nH]c(=S)[nH]c(O)c1N=Nc1ccc(S(=O)(=O)N2CCc3ccccc32)cc1,37,2,-1,0.49,i,32,.
COCCCn1c(N)c(C(=O)NCCC(C)C)c2nc3ccccc3nc21,99*,1,.,-0.94,i,3,99*
COc1ccc(CN2C(=O)NC(=O)/C(=C\c3ccco3)C2=O)cc1,105*,4,-3,-0.56,i,-7,-29
CCCCCCOC(=O)c1ccccc1N,97*,4,-6,0.29,i,-8,103*
O=c1[nH]c(=O)n(C2CCCCC2)c(O)c1/C=C/C=Nc1ccccc1,100*,.,0,-0.59,.,.,36
O=C1NC(=S)NC(=O)C1=Cc1cccn1-c1ccc(O)cc1,107*,3,1,-0.38,i,100*,-267
CC1CCN2c3nc4ccccn4c(=O)c3CC3(C(=O)N(C)C(=O)N(C)C3=O)C2C1 (stereo unspecified),14,2,0,0.029,i,0,.
Cc1ccsc1C(=O)C1CCCN(Cc2c(C)nn(C(C)C)c2C)C1 (stereo unspecified),17,3,-3,1,i,11,.
CN(C)CCNC(=O)c1cccn(Cc2cc(C(F)(F)F)cc(C(F)(F)F)c2)c1=O,22,2,-4,-0.45,i,-1,.
O=C1NC(=O)N(c2ccccc2)C(=O)/C1=C/c1ccc(Sc2ccccc2)o1,104*,1,-3,-0.55,i,-8,-26
CCOC(=O)C(NC(=O)CC)(Nc1ccc(C(O)(C(=O)OCC)C(F)(F)F)cc1C)C(F)(F)F (stereo unspecified),-34,4,0,0.57,i,-1,.
COC(=O)C1=Nc2ccccc2/C1=C\c1c(O)n(-c2ccc(OC)cc2)c(=O)[nH]c1=O,19,2,1,-0.67,i,-3,.
O=C1NC(=O)N(c2ccccc2)C(=O)/C1=C\c1ccccc1[N+](=O)[O-],3,.,0,-0.65,.,.,.
C=CCn1c(O)c(N=Nc2c(C)n(C)n(-c3ccccc3)c2=O)c(=O)[nH]c1=S,47,4,5,-0.067,i,25,.
COC(=O)C(O)(c1ccc(NC(=S)NC(=O)c2ccc(Cl)cc2Cl)c(C)c1)C(F)(F)F (stereo unspecified),98*,3,-2,0.65,i,6,106*
C=C(C=O)CC1CC(O)[C@]2(C)OC3CC4OC5C[C@]6(C)O[C@]7(C)CCC8OC9C[C@]%10(C)OC%11C(C)=CC(=O)OC%11CC%10OC9C[C@@H](C)C8OC7CC6O[C@]5(C)CC5OC5C4OC3CC2O1 (stereo partly specified),105*,31,29,1.3,?,101*,127*
CCN1/C(=C\C=C\C2=[N+](CC)c3ccccc3C2(C)C)C(C)(C)c2ccccc21,103*,81,.,-2,?,99*,140*
C=CCN1CC[C@]23CCCCC2[C@H]1Cc1ccc(O)cc13 (stereo partly specified),-3,.,.,.,.,.,.
C=C1C(=O)O[C@@H]2C[C@@H](C)[C@@H]3C=CC(=O)[C@@]3(C)[C@@H](O)[C@H]12,107*,.,5,-3.6*,.,.,119*
CNC(=O)N(C)c1ccc(C(O)(C(=O)OC)C(F)(F)F)cc1 (stereo unspecified),-11,.,-1,1.3,.,.,.
Clc1cccc(Cl)c1CN1CCN(c2ccccc2)CC1,57,2,.,-0.59,i,1,.
C=CCN1CC[C@]23c4c5ccc(O)c4O[C@@H]2/C(=N/N=C2\CC[C@@]4(O)C6Cc7ccc(O)c8c7[C@@]4(CCN6CC=C)[C@@H]2O8)CC[C@@]3(O)C1C5,8,.,.,.,.,.,.
CCCCCn1c(=O)c(C(=O)Nc2nc3ccccc3[nH]2)c(O)c2ccccc21,98*,.,0,0.2,.,.,109*

# Assay outcomes deposited in PubChem by several laboratories.
